# Measured values published in ChEMBL document CHEMBL2331205, “Anti-hepatitis B virus and anti-cancer activities of novel isoflavone analogs” (Eur J Med Chem, 2013).
# How the values were obtained:
# A549 [1] = experiment: Growth inhibition of human A549 cells after 48 hrs by MTT assay; format: functional, cell-based; conditions: A549, 48 h
# Procedure, shortened: (§1)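 Cells seeded at 8000/well, treated 24 h later in duplicate with a range of concentrations (DMSO stock 10 g/L diluted in fresh medium), 48 h at 37 °C, 5% CO2. MTT (5 mg/ml in PBS) added for 4 h, formazan dissolved in DMSO, absorbance read at 570 nm. IC50 is the concentration giving 50% survival.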
# HeLa = experiment: Growth inhibition of human HeLa cells after 48 hrs by MTT assay; format: functional, cell-based; procedure, shortened: as §1
# [2] = Growth inhibition of human QGY7701 cells after 48 hrs by MTT assay; format: functional; conditions: QGY7701, 48 h; procedure, shortened: as §1
# Huh-7 [3] = experiment: Growth inhibition of human HuH7 cells after 48 hrs by MTT assay; format: functional, cell-based; conditions: Huh-7, 48 h; procedure, shortened: as §1
# [4] = Growth inhibition of human L02 cells after 48 hrs by MTT assay; format: functional, cell-based; conditions: L02, 48 h; procedure, shortened: as §1
# [5] = Selectivity index, ratio of CC50 for human HepG2(2.2.15) cells to IC50 for HBV infected in human HepG2(2.2.15) cells assessed as inhibition of HBeAg production; format: functional
# Procedure, shortened: (§2)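 Selectivity index calculated as CC50 in HepG2 2.2.15 cells (MTT, 9-day exposure) divided by IC50 for HBeAg or HBsAg reduction (ELISA of 9-day supernatants).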
# [6] = Selectivity index, ratio of CC50 for human HepG2(2.2.15) cells to IC50 for HBV infected in human HepG2(2.2.15) cells assessed as inhibition of HBsAg production; format: functional; procedure, shortened: as §2
# [7] = Cytotoxicity against human HepG2(2.2.15) cells compound treated for 48 hrs followed by incubation for 9 days by MTT assay; format: cell-based
# Procedure, shortened: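 HepG2 2.2.15 cells kept 48 h in plates before adding compounds (DMSO stocks serially diluted in medium), then incubated at 37 °C for 9 days. Media-only wells as blank. MTT (5 g/L) added 4 h before lysis in 10% SDS/50% DMF, pH 7.2; OD at 570 nm gives percent cell death; CC50 derived.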
# Hepatitis B virus [8] = experiment: Antiviral activity against HBV infected in human HepG2(2.2.15) cells assessed as inhibition of viral replication after 9 days by fluorescence PCR method; format: functional, organism-based; conditions: HepG2 2.2.15, 216 h
# Procedure, shortened: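 HepG2 2.2.15 cells given a range of compound concentrations for nine days; HBV DNA quantified by fluorescence PCR. IC50 taken as the concentration giving 50% inhibition of HBV DNA replication.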
# Hepatitis B virus [9] = experiment: Antiviral activity against HBV infected in human HepG2(2.2.15) cells assessed as inhibition of HBeAg production after 9 days by ELISA; format: functional, organism-based; conditions: HepG2 2.2.15, 216 h
# Procedure, shortened: (§3)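 HepG2 2.2.15 cells (HBV-producing) given a range of compound concentrations for nine days; culture supernatants collected and HBsAg or HBeAg levels measured by ELISA. IC50 taken as the concentration giving 50% inhibition of antigen level.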
# Hepatitis B virus [10] = experiment: Antiviral activity against HBV infected in human HepG2(2.2.15) cells assessed as inhibition of HBsAg production after 9 days by ELISA; format: functional, organism-based; conditions: HepG2 2.2.15, 216 h; procedure, shortened: as §3
# Huh-7 [11] = experiment: Ratio of 5-Fu IC50 to compound IC50 for human HuH7 cells after 48 hrs by MTT assay; format: functional
# [12] = Selectivity index, ratio of CC50 for human HepG2(2.2.15) cells to IC50 for HBV infected in human HepG2(2.2.15) cells assessed as inhibition of viral replication; format: functional
# Procedure, shortened: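 Selectivity index calculated as CC50 in HepG2 2.2.15 cells (MTT, 9-day exposure) divided by IC50 for HBV DNA reduction measured by fluorescence PCR after 9 days.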
# A549 [13] = experiment: Ratio of 5-Fu IC50 to compound IC50 for human A549 cells after 48 hrs by MTT assay; format: functional
structure (smiles),measurement,setting,value
COc1ccc2c(=O)c(/C=C/C(=O)NCCc3ccc(F)cc3)coc2c1,IC50,A549 [1],18.9 µM
same,IC50,HeLa,> 100 µM
same,IC50,[2],24.8 µM
same,IC50,Huh-7 [3],29.2 µM
same,IC50,[4],> 200 µM
same,Ratio CC50/IC50,[5],53.45
same,Ratio CC50/IC50,[6],53.64
same,CC50 at 48 h,[7],786 µM
same,IC50,Hepatitis B virus [8],> 100 µM
same,IC50,Hepatitis B virus [9],14.7 µM
same,IC50,Hepatitis B virus [10],14.7 µM
O=C(/C=C/c1coc2cc(O)ccc2c1=O)Nc1ccccc1,Ratio IC50,Huh-7 [11],4
same,IC50,A549 [1],24.4 µM
same,IC50,HeLa,9.7 µM
same,IC50,[2],17.9 µM
same,IC50,Huh-7 [3],3.88 µM
same,IC50,[4],> 200 µM
same,Ratio CC50/IC50,[12],28.29
same,Ratio CC50/IC50,[5],61.12
same,Ratio CC50/IC50,[6],18.02
same,CC50 at 48 h,[7],821 µM
same,IC50,Hepatitis B virus [8],29 µM
same,IC50,Hepatitis B virus [9],13.4 µM
same,IC50,Hepatitis B virus [10],45.5 µM
Cc1ccc(CNC(=O)/C=C/c2coc3cc(O)ccc3c2=O)cc1,IC50,A549 [1],17.4 µM
same,IC50,HeLa,> 100 µM
same,IC50,[2],24.9 µM
same,IC50,Huh-7 [3],> 100 µM
same,IC50,[4],> 200 µM
same,Ratio CC50/IC50,[12],35.31
same,Ratio CC50/IC50,[5],26.16
same,Ratio CC50/IC50,[6],30.27
same,CC50 at 48 h,[7],501 µM
same,IC50,Hepatitis B virus [8],14.2 µM
same,IC50,Hepatitis B virus [9],19.1 µM
same,IC50,Hepatitis B virus [10],16.5 µM
COc1ccc(CNC(=O)/C=C/c2coc3cc(O)ccc3c2=O)cc1,IC50,A549 [1],> 100 µM
same,IC50,HeLa,> 100 µM
same,IC50,[2],10 µM
same,IC50,Huh-7 [3],8.43 µM
same,IC50,[4],> 200 µM
same,Ratio CC50/IC50,[12],152.76
same,Ratio CC50/IC50,[5],306.82
same,Ratio CC50/IC50,[6],70.25
same,CC50 at 48 h,[7],718 µM
same,IC50,Hepatitis B virus [8],4.7 µM
same,IC50,Hepatitis B virus [9],2.34 µM
same,IC50,Hepatitis B virus [10],10.2 µM
O=C(/C=C/c1coc2cc(O)ccc2c1=O)NCc1ccc(F)cc1F,IC50,A549 [1],6.61 µM
same,IC50,HeLa,> 100 µM
same,IC50,[2],> 100 µM
same,IC50,Huh-7 [3],> 100 µM
same,IC50,[4],> 200 µM
same,Ratio CC50/IC50,[12],20.16
same,Ratio CC50/IC50,[5],38.05
same,Ratio CC50/IC50,[6],32.34
same,CC50 at 48 h,[7],470 µM
same,IC50,Hepatitis B virus [8],23.3 µM
same,IC50,Hepatitis B virus [9],12.3 µM
same,IC50,Hepatitis B virus [10],14.5 µM
O=C(/C=C/c1coc2cc(O)ccc2c1=O)NCCc1ccc(F)cc1,IC50,A549 [1],6.84 µM
same,IC50,HeLa,> 100 µM
same,IC50,[2],> 100 µM
same,IC50,Huh-7 [3],> 100 µM
same,IC50,[4],> 200 µM
same,Ratio CC50/IC50,[5],6.64
same,Ratio CC50/IC50,[6],7.03
same,CC50 at 48 h,[7],102 µM
same,IC50,Hepatitis B virus [8],> 100 µM
same,IC50,Hepatitis B virus [9],15.4 µM
same,IC50,Hepatitis B virus [10],14.6 µM
COc1ccc2c(=O)c(/C=C/C(=O)Nc3cccc(Cl)c3)coc2c1,Ratio IC50,A549 [13],12
same,IC50,A549 [1],0.47 µM
same,IC50,HeLa,11.8 µM
same,IC50,[2],> 100 µM
same,IC50,Huh-7 [3],> 100 µM
same,IC50,[4],> 200 µM
same,CC50 at 48 h,[7],1100 µM
same,IC50,Hepatitis B virus [8],> 100 µM
same,IC50,Hepatitis B virus [9],> 100 µM
same,IC50,Hepatitis B virus [10],> 100 µM
COc1ccc2c(=O)c(/C=C/C(=O)Nc3ccc(Cl)cc3)coc2c1,IC50,A549 [1],> 100 µM
same,IC50,HeLa,> 100 µM
same,IC50,[2],> 100 µM
same,IC50,Huh-7 [3],37.1 µM
same,IC50,[4],> 200 µM
same,Ratio CC50/IC50,[12],4.03
same,Ratio CC50/IC50,[5],12.97
same,Ratio CC50/IC50,[6],2.96
same,CC50 at 48 h,[7],272 µM
same,IC50,Hepatitis B virus [8],67.5 µM
same,IC50,Hepatitis B virus [9],20.9 µM
same,IC50,Hepatitis B virus [10],91.7 µM
COc1ccc2c(=O)c(/C=C/C(=O)NCc3ccc(C)cc3)coc2c1,IC50,A549 [1],> 100 µM
same,IC50,HeLa,> 100 µM
same,IC50,[2],10.2 µM
same,IC50,Huh-7 [3],14.3 µM
same,IC50,[4],> 200 µM
same,Ratio CC50/IC50,[12],4.81
same,Ratio CC50/IC50,[6],3.11
same,CC50 at 48 h,[7],257 µM
same,IC50,Hepatitis B virus [8],53.5 µM
same,IC50,Hepatitis B virus [9],> 100 µM
same,IC50,Hepatitis B virus [10],82.6 µM
COc1ccc(CNC(=O)/C=C/c2coc3cc(OC)ccc3c2=O)cc1,IC50,A549 [1],22.5 µM
same,IC50,HeLa,> 100 µM
same,IC50,[2],15.7 µM
same,IC50,Huh-7 [3],7.57 µM
same,IC50,[4],> 200 µM
same,Ratio CC50/IC50,[12],1.77
same,Ratio CC50/IC50,[5],2.98
same,Ratio CC50/IC50,[6],3.08
same,CC50 at 48 h,[7],43 µM
same,IC50,Hepatitis B virus [8],24.3 µM
same,IC50,Hepatitis B virus [9],14.4 µM
same,IC50,Hepatitis B virus [10],14 µM
COc1ccc2c(=O)c(/C=C/C(=O)NCc3ccccc3F)coc2c1,IC50,A549 [1],> 100 µM
same,IC50,HeLa,> 100 µM
same,IC50,[2],34 µM
same,IC50,Huh-7 [3],8.45 µM
same,IC50,[4],> 200 µM
same,Ratio CC50/IC50,[12],2.13
same,Ratio CC50/IC50,[6],2.8
same,CC50 at 48 h,[7],146 µM
same,IC50,Hepatitis B virus [8],68.6 µM
same,IC50,Hepatitis B virus [9],> 100 µM
same,IC50,Hepatitis B virus [10],52.1 µM
COc1ccc2c(=O)c(/C=C/C(=O)NCc3ccc(F)cc3F)coc2c1,IC50,A549 [1],13.3 µM
same,IC50,HeLa,> 100 µM
same,IC50,[2],> 100 µM
same,IC50,Huh-7 [3],> 100 µM
same,IC50,[4],> 200 µM
same,Ratio CC50/IC50,[12],2.14
same,Ratio CC50/IC50,[5],5.35
same,Ratio CC50/IC50,[6],5.55
same,CC50 at 48 h,[7],79.2 µM
same,IC50,Hepatitis B virus [8],37 µM
same,IC50,Hepatitis B virus [9],14.8 µM
same,IC50,Hepatitis B virus [10],14.3 µM
COc1ccc2c(=O)c(/C=C/C(=O)Nc3ccccc3)coc2c1,IC50,A549 [1],51 µM
same,IC50,HeLa,> 100 µM
same,IC50,[2],14 µM
same,IC50,Huh-7 [3],9.05 µM
same,IC50,[4],> 200 µM
same,Ratio CC50/IC50,[5],30.85
same,Ratio CC50/IC50,[6],32.7
same,CC50 at 48 h,[7],523 µM
same,IC50,Hepatitis B virus [8],> 100 µM
same,IC50,Hepatitis B virus [9],16.9 µM
same,IC50,Hepatitis B virus [10],16 µM
COc1ccc2c(=O)c(/C=C/C(=O)Nc3ccccc3C)coc2c1,IC50,A549 [1],23.4 µM
same,IC50,HeLa,7.27 µM
same,IC50,[2],22.4 µM
same,IC50,Huh-7 [3],26.9 µM
same,IC50,[4],> 200 µM
same,Ratio CC50/IC50,[5],3.77
same,Ratio CC50/IC50,[6],4
same,CC50 at 48 h,[7],59.7 µM
same,IC50,Hepatitis B virus [8],> 100 µM
same,IC50,Hepatitis B virus [9],15.8 µM
same,IC50,Hepatitis B virus [10],14.9 µM
